# Most compounds without a hit are left out; they make up all but 2.4% or so of the library.
# Apaf-1 inh = blocks human Apaf-1 apoptosome activity; 330,000 compounds, 0.71% hits; AID 489030; inhibition, % at 20 µM; reconstituted apoptosome caspase-3 activity, DEVD-Rh110 fluorescence; O14727; active = inhibition of at least 40% at 20 µM;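 also: plate controls were DMSO wells for no effect and DEVD-CHO caspase inhibitor wells for full effect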
#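 Material: biochemical Apaf-1 apoptosome reconstitution. Medium: Hepes buffer, pH 7.5. Also added: cytochrome c activation, bis-DEVD rhodamine 110 substrate. Timing: 30 min compound preincubation, 50 min activation, room temperature. Measured by: rhodamine 110 fluorescence at Ex 480/Em 540 nm.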
# TMEM16A act = mouse TMEM16A channel activation, primary screen | AID 623877 | B-score at 10 µM | HEK293 TMEM16A/YFP-H148Q/I152L, iodide quench fluorescence; hits give low values | Q8BHY3 | 340,000 compounds, 0.3% hits;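 active = fluorescence-ratio B-score plate-corrected deviation score at least 3 library SD below zero, with starting fluorescence score within 5 deviations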;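 also: channel opened by trigger with iodide after compound preincubation; score built on the fluorescence ratio of max minus min over baseline; more negative score means more quench and so TMEM16A activation or potentiation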
# UBC13 inh = inhibitors of human UBC13 polyubiquitin chain formation; P61088; TR-FRET; inhibition, % at 20 µM; 330,000 compounds, 0.47% hits; in the data active = inhibition above about 45%, passing the limit was not always enough
# Target sequence (P61088 whole entry, looked up): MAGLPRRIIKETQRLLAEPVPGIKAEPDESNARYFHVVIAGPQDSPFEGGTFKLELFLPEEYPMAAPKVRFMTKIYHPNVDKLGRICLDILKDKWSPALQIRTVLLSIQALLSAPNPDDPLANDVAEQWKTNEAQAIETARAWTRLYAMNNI
# DNA FID counter = counter-screen for HCV NS3 helicase inhibitors: DNA intercalator displacement; DNA fluorescent intercalator displacement, fluorescence; inhibition, % at 7.9 µM; 290,000 compounds, 0.17% hits; in the data active = inhibition above about 37%;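 also: 0% = vehicle and 100% = reference compound; higher means more ethidium bromide displaced from hairpin DNA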
# ANO1 block = inhibitors of mouse TMEM16A calcium-activated chloride channel | AID 588511 | normalized B-score (activity score, 25-100; higher = stronger inhibition) at 10 µM | HEK293 TMEM16A/YFP iodide influx fluorescence, ionomycin | 310,000 compounds, 1.2% hits;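 active = ratio plate-corrected score three or more library SD toward inhibition, starting fluorescence score within five deviations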;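 also: score derived from kinetic fluorescence span divided by baseline fluorescence per well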
# Apaf-1 inh conf = confirmation of Apaf-1 inhibitors; AID 504614; 1,800 compounds, 25% hits; shares compounds with Apaf-1 inh; reconstituted apoptosome, caspase-3 DEVD-Rh110 fluorescence; inhibition, % at 20 µM;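 active = mean inhibition of at least 40% at 20 µM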;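 also: plate controls were DMSO wells for no effect and DEVD-CHO caspase inhibitor control wells for full effect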
# Rh110 quench = interferes with Rh110 fluorescence, flagging false Apaf-1 inhibitors. shares compounds with Apaf-1 inh. Rh110 fluorescence interference, quenched caspase reaction. activation (fluorescence interference), % at 20 µM. 1,800 tested, under 10 active. AID 504615;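 active = signal rise of 40% or more at 20 µM, treated as a fluorescence artifact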
# Fluor interf inh = Apaf-1 inhibitor counter-screen fluorescence artifact; shares compounds with Apaf-1 inh; fluorescence interference counterscreen, Apaf-1 assay format; IC50, µM; 460 tested, under 10 active; AID 588538; call rule not given here
# The depositor's hits bear a star; i = inactive; · = no result shown.
SMILES,Apaf-1 inh,TMEM16A act,UBC13 inh,DNA FID counter,ANO1 block,Apaf-1 inh conf,Rh110 quench,others
CC(C)OCCCNC1=C(Cl)C(=O)c2ccccc2C1=O,52.8*,i,-279.4,-3.6,i,28.5,3.6,
O=C(NCCOc1nc(N2CCCCC2)nc(N2CCOCC2)n1)Nc1ccccc1,6.1,i,8.0,-10.9,i,·,·,
Cc1c(/C=N/Nc2nc3ccccc3[nH]2)c2ccccc2n1C,43.4*,i,-9.1,2.3,i,7.5,18.1,
O=C(COc1cccc(F)c1)Nc1nc(-c2cccnc2)cs1,12.7,i,-4.0,·,·,·,·,
O=C1CCNc2cc3ccccc3cc21,62.1*,i,-40.0,-5.5,i,19.6,11.0,
CSc1ccc(CN(C)C(=O)CSCC(=O)Nc2cc(C)on2)cc1,48.0*,i,13.5,-20.5,i,36.1,-2.2,
CC(=O)Nc1cccc(Oc2ncnc3scc(-c4ccccc4)c23)c1,5.5,i,3.2,-25.8,i,·,·,
COc1cccc(NC(=O)COC(=O)CNC(=O)C2CCCCC2)c1,-1.2,i,6.0,·,·,·,·,
O=C(O)CC(NC(=O)c1sc2ccccc2c1Cl)c1ccc(OC2CCCC2)cc1 (stereo not drawn),44.4*,i,-13.6,-7.2,i,10.6,1.0,
COCCN(C(=O)Cc1ccc(S(=O)(=O)N2CCOCC2)s1)c1c(N)n(CC(C)C)c(=O)[nH]c1=O,·,i,·,·,·,·,·,
COc1ccc(CC(=O)Nc2ccc(-c3nc4cc(C)ccc4o3)c(O)c2)cc1OC,42.0*,i,0.8,0.6,i,5.6,-2.8,
COc1ccc(OC)c(NC(=O)CCCCCn2nnc3ccccc3c2=O)c1,3.3,i,4.5,-36.6,i,·,·,
CCOC(=O)N1CCN(C2=C(NS(=O)(=O)c3ccc(NC(C)=O)cc3)C(=O)c3ccccc3C2=O)CC1,83.3*,i,-86.3,6.7,i,25.4,11.2,
COCCN1CCN(C(=O)c2cc(COc3ccc(F)c(F)c3)on2)CC1,-33.6,i,-4.2,-18.2,i,·,·,
COc1ccc(C)cc1S(=O)(=O)n1c([N+](=O)[O-])cnc1C,-3.9,i,-0.4,5.7,i,·,·,
CC(C)N(C(=O)[C@H]1C[C@H](CC(=O)NCCC2=CCCCC2)C(=O)N2CCc3c([nH]c4ccc(Cl)cc34)[C@]12C)C(C)C,43.9*,·,·,·,·,22.9,11.7,
Cc1cc(N(C)Cc2ccccc2)nc2cc(O)ccc12,1.7,i,41.4,4.5,i,·,·,
COc1cc(Cn2c(N)c(C#N)c3nc4ccccc4nc32)cc(OC)c1,57.9*,i,21.7,-12.0,i,17.5,3.7,
COc1ccc2nccc(/C=C/c3ccnc4ccc(OC)cc34)c2c1,15.3,i,37.7,-22.4,i,·,·,
COCCn1c(N)c(C#N)c2nc3ccccc3nc21,51.7*,i,-2.6,1.1,i,14.8,4.7,
CC1(C2(O)CCCCC2)NCCc2ccccc21 (stereo not drawn),-2.5,i,-0.4,·,·,·,·,
O=C(c1cccc(C(F)(F)F)c1)N1CCC(O)(CS(=O)(=O)Cc2ccc(Cl)cc2)CC1,7.9,i,0.9,-24.2,i,·,·,
CC1=NN(c2ccc(C)cc2C)C(=O)C1C(c1cccc(O)c1)C1C(=O)N(c2ccc(C)cc2C)N=C1C (stereo not drawn),85.3*,i,-30.0,-13.2,i,27.4,-1.6,
CC(=O)N(Cc1ccc(F)cc1)C1=C(NCCc2ccccc2)C(=O)c2ccccc2C1=O,77.9*,i,-67.4,15.8,i,75.7*,2.6,Fluor interf inh=>100
Cc1ccc(C(=O)C[n+]2cc(Br)cc(Br)c2)cc1[N+](=O)[O-],4.6,i,-5.9,0.6,i,·,·,
SMILES,Apaf-1 inh,TMEM16A act,UBC13 inh,DNA FID counter,ANO1 block,Apaf-1 inh conf,Rh110 quench,others
O=S(=O)(c1ccc(N2CCC(c3ccc(Cl)cc3)=N2)cc1)N(CCO)CCO,19.5,i,23.9,-22.2,i,·,·,
CCN(CC)C(=O)C1CCCN(C(=O)Nc2ccc3nsnc3c2)C1 (stereo not drawn),70.9*,i,17.6,-15.2,i,11.8,4.9,
CN(C)c1ccc(N/C=C/C(=O)C(C)(C)C)cc1,53.4*,i,-17.7,-0.2,i,-2.9,-2.6,
O=C(CC1SC(=O)NC1=O)Oc1ccc(/C=N/NC(=O)c2ccccc2O)cc1 (stereo not drawn),-13.7,i,7.7,-10.4,i,·,·,
C[C@]12c3[nH]c4ccc(Cl)cc4c3CCN1C(=O)[C@@H](CC(=O)NCCCn1ccnc1)C[C@@H]2C(=O)N1CCCCC1,16.2,·,·,·,·,·,·,
COc1ccc(CCN(C)C(=O)c2cccc(S(=O)(=O)NCc3ccccc3)c2)cc1OC,56.7*,i,7.5,-35.9,i,37.7,5.5,
Cc1ccc2c(c1)c1ccc3c(c1n2C)C(=O)C=CC3=O,56.5*,i,-24.9,-5.3,·,40.4*,2.4,Fluor interf inh=>100
O=C(CCC1CCCN(C(=O)c2ccccc2Cl)C1)N1CCN(c2ccccn2)CC1 (stereo not drawn),0.5,i,3.6,-40.0,i,·,·,
CC(C)CCC(C)N=Cc1c(O)n(Cc2ccccc2)c(=O)c2ccccc12 (stereo not drawn),59.7*,i,-3.7,-8.3,i,56.2*,2.8,Fluor interf inh=>100
CCCCn1c(N)c(N(CCOC)C(=O)c2ccc(-c3ccc(C(C)=O)cc3)o2)c(=O)[nH]c1=O,7.3,i,-2.8,·,i,·,·,
Cc1cc(C)c2sc(N(CCN(C)C)C(=O)CCS(=O)(=O)c3ccccc3)nc2c1,52.5*,i,-1.3,30.4,i,7.5,6.8,
CCN(CC(=O)Nc1ccc(NC(C)=O)cc1)C(=O)c1ccccc1Sc1ccccc1C#N,55.7*,i,34.7,·,·,37.3,6.3,
CCCCNc1cc(NC(C)=O)cc2cc(OC)c(OC)cc12,61.8*,i,-41.9,-8.5,i,83.4*,-1.0,Fluor interf inh=>100
O=C(NCCOc1nc(N2CCCCC2)nc(N2CCCCC2)n1)Nc1ccccc1,40.9*,i,-8.9,-6.1,i,14.7,10.6,
